Test results published in ChEMBL document CHEMBL4819003, “Optimization of novel oxidative DIMs as Nur77 modulators of the Nur77-Bcl-2 apoptotic pathway” (Eur J Med Chem, 2021).

Columns and labels:
[1] = Cmax in male Sprague-Dawley rat at 0.5 mg/kg, iv measured for 36 hrs by LC-MS/MS analysis; type: ADME, organism-based; set-up: route intravenous, dose 0.5 mg/kg, time 36 hrs; settings: in vivo
BT-549 [2] = assay: Induction of apoptosis in human BT-549 cells assessed as viable cells at 0.5 uM measured after 6 hrs by Annexin V-FITC/PI staining based flow cytometry method (reference value: 98.51%); type: functional; settings: read-out: Activity
How it was run: (§1)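 Cells seeded at 1×10^6 per well and treated with 0.5 µM for 6 h. Floating and adherent cells pooled, stained with Annexin V-FITC for 10 min and propidium iodide for 5 min, then analysed immediately by flow cytometry in FITC and PC5.5 channels. Mean ± SD, n = 3.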

BT-549 [3] = assay: Induction of apoptosis in human BT-549 cells assessed as necrotic cells at 0.5 uM measured after 6 hrs by Annexin V-FITC/PI staining based flow cytometry method (reference value: 0.11%); type: functional; how it was run: as §1
SW-620 [4] = assay: Induction of apoptosis in human SW-620 cells assessed as early apoptotic cells at 0.5 uM measured after 6 hrs by Annexin V-FITC/PI staining based flow cytometry method (reference value: 1.02%); type: functional
HCT-116 [5] = assay: Induction of apoptosis in human HCT-116 cells assessed as early apoptotic cells at 0.5 uM measured after 6 hrs by Annexin V-FITC/PI staining based flow cytometry method (reference value: 1.39%); type: functional; how it was run: as §1
SW-620 [6] = assay: Induction of apoptosis in human SW-620 cells assessed as late apoptotic cells at 0.5 uM measured after 6 hrs by Annexin V-FITC/PI staining based flow cytometry method (reference value: 0.05%); type: functional; how it was run: as §1
HCT-116 [7] = assay: Cytotoxicity against human HCT-116 cells assessed as inhibition of cell growth measured after 24 hrs by MTT assay; type: functional, cell-based; settings: Homo sapiens, HCT-116, 24 h
How it was run: (§2)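 MTT viability assay, 24 h exposure to a concentration series, 10^4 cells/well. Cancer lines were in DMEM (BT549, MDA-MB-231) or RPMI-1640 (HCT116, SW620) with 10% FBS. MCF10A and NCM460 were in DMEM with 20% FBS and 10 ng/ml EGF. MTT at 5 mg/mL for 4 h at 37 °C, formazan dissolved in DMSO, A490. IC50 from curve fit; mean ± SD, at least 6 experiments.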

SW-620 [8] = assay: Cytotoxicity against human SW-620 cells assessed as inhibition of cell growth measured after 24 hrs by MTT assay; type: functional, cell-based; settings: SW-620, 24 h; how it was run: as §2
MDA-MB-231 [9] = assay: Cytotoxicity against human MDA-MB-231 cells assessed as inhibition of cell growth measured after 24 hrs by MTT assay; type: functional, cell-based; settings: MDA-MB-231, 24 h; how it was run: as §2
SW-620 [10] = assay: Induction of apoptosis in human SW-620 cells assessed as necrotic cells at 0.5 uM measured after 6 hrs by Annexin V-FITC/PI staining based flow cytometry method (reference value: 0.26%); type: functional; how it was run: as §1
[11] = molecular target: T1, Nuclear receptor subfamily 4immunitygroup A member 1 (Homo sapiens, UniProt P22736); assay: Binding affinity to recombinant human N-terminal His-tagged Nur77-LBD (367 to 598 residues) expressed in Escherichia coli BL21 DE3 by flourescence quenching assay
How it was run: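 Human Nur77-LBD (367–598), N-terminal His tag, pET15b in E. coli BL21 DE3, Ni resin purified. Nur77-LBD at 1 µM in PBS in a quartz cell, titrated with compound over 0.01–1 µM at 25 °C. Excitation 280 nm, emission scanned 300–500 nm; peak intensity at 330 nm versus compound concentration fitted to a reported formula for Kd.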

MDA-MB-231 [12] = assay: Induction of apoptosis in human MDA-MB-231 cells assessed as viable cells at 0.5 uM measured after 6 hrs by Annexin V-FITC/PI staining based flow cytometry method (reference value: 98.51%); type: functional; settings: read-out: Activity; how it was run: as §1
NCM460 = assay: Cytotoxicity against human NCM460 cells assessed as inhibition of cell growth measured after 24 hrs by MTT assay; type: cell-based; settings: Homo sapiens, NCM460, 24 h; how it was run: as §2
BT-549 [13] = assay: Induction of apoptosis in human BT-549 cells assessed as late apoptotic cells at 0.5 uM measured after 6 hrs by Annexin V-FITC/PI staining based flow cytometry method (reference value: 0.11%); type: functional; how it was run: as §1
BT-549 [14] = assay: Cytotoxicity against human BT-549 cells assessed as inhibition of cell growth measured after 24 hrs by MTT assay; type: functional, cell-based; settings: BT-549, 24 h; how it was run: as §2
[15] = molecular target: T1, Nuclear receptor subfamily 4immunitygroup A member 1; assay: Binding affinity to recombinant human N-terminal His-tagged Nur77-LBD (367 to 598 residues) expressed in Escherichia coli BL21 DE3 by surface plasmon resonance assay
How it was run: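 His-tagged human Nur77-LBD (367–598) from E. coli BL21 DE3, diluted to 0.05 mg/mL in 10 mM NaAc pH 5.0 and amine-coupled to a CM5 chip (~9000 RU). Compounds at 0.01–5 µM in PBS with 0.4% DMSO, 25 °C, 30 µL/min; 150 s association, 420 s dissociation, regeneration with 10 mM glycine-HCl pH 2.5. Reference- and blank-subtracted; Kd from global 1:1 kinetic fit.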

HCT-116 [16] = assay: Induction of apoptosis in human HCT-116 cells assessed as late apoptotic cells at 0.5 uM measured after 6 hrs by Annexin V-FITC/PI staining based flow cytometry method (reference value: 0.06%); type: functional; how it was run: as §1
MDA-MB-231 [17] = assay: Induction of apoptosis in human MDA-MB-231 cells assessed as early apoptotic cells at 0.5 uM measured after 6 hrs by Annexin V-FITC/PI staining based flow cytometry method (reference value: 1.27%); type: functional; how it was run: as §1
MCF-10A = assay: Cytotoxicity against human MCF-10A cells assessed as inhibition of cell growth measured after 24 hrs by MTT assay; type: cell-based; settings: Homo sapiens, MCF-10A, 24 h; how it was run: as §2
MDA-MB-231 [18] = assay: Induction of apoptosis in human MDA-MB-231 cells assessed as late apoptotic cells at 0.5 uM measured after 6 hrs by Annexin V-FITC/PI staining based flowcytometry method (reference value: 0.11%); type: functional; how it was run: as §1
BT-549 [19] = assay: Induction of apoptosis in human BT-549 cells assessed as early apoptotic cells at 0.5 uM measured after 6 hrs by Annexin V-FITC/PI staining based flow cytometry method (reference value: 1.27%); type: functional; how it was run: as §1
HCT-116 [20] = assay: Induction of apoptosis in human HCT-116 cells assessed as viable cells at 0.5 uM measured after 6 hrs by Annexin V-FITC/PI staining based flow cytometry method (reference value: 98.18%); type: functional; settings: read-out: Activity; how it was run: as §1
MDA-MB-231 [21] = assay: Induction of apoptosis in human MDA-MB-231 cells assessed as necrotic cells at 0.5 uM measured after 6 hrs by Annexin V-FITC/PI staining based flow cytometry method (reference value: 0.11%); type: functional; how it was run: as §1
HCT-116 [22] = assay: Induction of apoptosis in human HCT-116 cells assessed as necrotic cells at 0.5 uM measured after 6 hrs by Annexin V-FITC/PI staining based flow cytometry method (reference value: 0.37%); type: functional; how it was run: as §1
[23] = Clearance in female Sprague-Dawley rat at 0.5 mg/kg, iv measured for 36 hrs by LC-MS/MS analysis; type: ADME, organism-based; settings: in vivo

T1 sequence (P22736 whole entry, the tested form may be a part): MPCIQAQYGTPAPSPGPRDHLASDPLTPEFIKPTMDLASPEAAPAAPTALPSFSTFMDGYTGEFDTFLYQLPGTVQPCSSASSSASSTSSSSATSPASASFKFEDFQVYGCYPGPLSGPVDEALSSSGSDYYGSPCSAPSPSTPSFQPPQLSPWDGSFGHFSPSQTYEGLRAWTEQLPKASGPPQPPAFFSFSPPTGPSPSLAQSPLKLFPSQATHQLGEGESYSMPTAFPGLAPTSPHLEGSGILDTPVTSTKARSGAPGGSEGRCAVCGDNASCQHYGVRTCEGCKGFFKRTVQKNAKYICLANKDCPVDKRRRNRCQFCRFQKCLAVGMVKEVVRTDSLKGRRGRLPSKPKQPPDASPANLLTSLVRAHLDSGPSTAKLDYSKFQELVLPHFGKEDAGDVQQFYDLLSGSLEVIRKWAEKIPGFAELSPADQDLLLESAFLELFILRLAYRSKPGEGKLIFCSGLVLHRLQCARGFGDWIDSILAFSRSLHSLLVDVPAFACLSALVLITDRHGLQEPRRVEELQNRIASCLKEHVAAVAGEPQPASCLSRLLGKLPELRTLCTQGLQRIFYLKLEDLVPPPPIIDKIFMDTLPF

Kd [11] | Kd [15] | SMILES | viability at 0.5 µM (BT-549 [2]) | Activity (BT-549 [3]) | Activity (SW-620 [4]) | Activity (HCT-116 [5]) | Activity (SW-620 [6]) | IC50 (HCT-116 [7]) | IC50 (SW-620 [8]) | IC50 (MDA-MB-231 [9]) | Activity (SW-620 [10]) | viability at 0.5 µM (MDA-MB-231 [12]) | IC50 (NCM460) | Activity (BT-549 [13]) | IC50 (BT-549 [14]) | Activity (HCT-116 [16]) | Activity (MDA-MB-231 [17]) | IC50 (MCF-10A) | Activity (MDA-MB-231 [18]) | Activity (BT-549 [19]) | also measured
217 nM | 110 nM | CS(=O)(=O)[O-].FC(F)(F)c1ccc([C+](c2c[nH]c3ccccc23)c2c[nH]c3ccccc23)cc1 | 74% | 1.17% | 12.97% | 11.05% | 15.18% | 270 nM | 180 nM | 220 nM | 1.47% | 85.7% | 6840 nM | 4.21% | 170 nM | 3.58% | 12.18% | 4290 nM | 0.65% | 20.65% | Cmax [1]: 880 ng/mL; viability at 0.5 µM (HCT-116 [20]): 81.6%; Activity (MDA-MB-231 [21]): 1.47%; Activity (HCT-116 [22]): 3.81%; CL [23]: 4.67 mL/min/kg
66 nM | 33 nM | CS(=O)(=O)[O-].Cn1cc([C+](c2ccc(C(F)(F)F)cc2)c2c[nH]c3ccccc23)c2ccccc21 | 14.4% | 0.88% | 29.59% | 44.48% | 62.95% | 90 nM | 100 nM | 60 nM | 0.38% | 33.7% | 4630 nM | 10.97% | 40 nM | 19.94% | 62.49% | 2190 nM | 3.04% | 73.75% | viability at 0.5 µM (HCT-116 [20]): 33.3%; Activity (MDA-MB-231 [21]): 0.74%; Activity (HCT-116 [22]): 2.3%
